12 molecules from ChEMBL document CHEMBL2010705, “Design and synthesis of 4-alkynyl pyrazoles as inhibitors of PDE4: a practical access via Pd/C-Cu catalysis” (Bioorg Med Chem Lett, 2012) can be followed below.

In general, inhibition refers to the percentage by which the read-out fell short of the control.

The source made the active and inactive calls. No cut-off for these calls is given here.

Experiment [1] addresses 3',5'-cyclic-AMP phosphodiesterase 4B (Homo sapiens) (UniProt Q07343). Nature of the experiment: Inhibition of PDE4B expressed in Sf9 cells using cAMP as substrate at 30 uM preincubated for 15 mins prior substrate addition measured after 1 hr by luminescence-based spectrophotometry. A digest of the protocol:
(§1)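 10 ng PDE4B enzyme (isolated from Sf9 cells) was preincubated 15 min with compound or DMSO vehicle, then incubated 1 h with 5 µM cAMP using a PDElight HTS cAMP phosphodiesterase kit. The reaction was stopped, then developed with detection reagent for 10 min in the dark. Luminescence (RLU) was read, and % inhibition was calculated as (RLU vehicle − RLU inhibitor)/RLU vehicle × 100.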

For experiment [2] the target is unchanged. Nature of the experiment: Inhibition of PDE4B expressed in Sf9 cells using cAMP as substrate preincubated for 15 mins prior substrate addition measured after 1 hr by luminescence-based spectrophotometry. A digest of the protocol: as §1
Experiment [3] has as its target 3',5'-cyclic-AMP phosphodiesterase 4D (Homo sapiens) (UniProt Q08499). Nature of the experiment: Inhibition of PDE4D2 using cAMP as substrate at 30 uM preincubated for 15 mins prior substrate addition measured after 1 hr by luminescence-based spectrophotometry.
A short description of experiment [4]: Ratio of inhibition of PDE4B over inhibition of PDE4D2.

Chain of 3',5'-cyclic-AMP phosphodiesterase 4B (Homo sapiens) (Q07343 whole entry): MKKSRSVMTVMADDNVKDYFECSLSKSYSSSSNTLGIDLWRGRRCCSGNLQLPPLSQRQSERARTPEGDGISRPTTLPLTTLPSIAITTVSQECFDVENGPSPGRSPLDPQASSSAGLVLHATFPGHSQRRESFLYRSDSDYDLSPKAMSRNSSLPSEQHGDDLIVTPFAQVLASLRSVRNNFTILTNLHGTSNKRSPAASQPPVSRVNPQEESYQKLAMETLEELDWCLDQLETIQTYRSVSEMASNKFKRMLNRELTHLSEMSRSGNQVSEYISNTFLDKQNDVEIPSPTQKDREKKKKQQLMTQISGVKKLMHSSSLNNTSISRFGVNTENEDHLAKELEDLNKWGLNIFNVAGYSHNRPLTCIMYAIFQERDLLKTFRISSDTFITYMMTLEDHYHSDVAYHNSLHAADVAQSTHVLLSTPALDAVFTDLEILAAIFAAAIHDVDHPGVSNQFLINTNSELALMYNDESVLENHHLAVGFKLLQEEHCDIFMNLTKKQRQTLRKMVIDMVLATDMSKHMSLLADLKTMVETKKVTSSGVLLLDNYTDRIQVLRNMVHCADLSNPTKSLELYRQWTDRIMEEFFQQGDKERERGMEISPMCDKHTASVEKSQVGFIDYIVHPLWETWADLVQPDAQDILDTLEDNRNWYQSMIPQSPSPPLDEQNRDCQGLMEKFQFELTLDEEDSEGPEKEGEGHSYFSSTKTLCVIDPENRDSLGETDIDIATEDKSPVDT
Chain of 3',5'-cyclic-AMP phosphodiesterase 4D (Homo sapiens) (Q08499 whole entry): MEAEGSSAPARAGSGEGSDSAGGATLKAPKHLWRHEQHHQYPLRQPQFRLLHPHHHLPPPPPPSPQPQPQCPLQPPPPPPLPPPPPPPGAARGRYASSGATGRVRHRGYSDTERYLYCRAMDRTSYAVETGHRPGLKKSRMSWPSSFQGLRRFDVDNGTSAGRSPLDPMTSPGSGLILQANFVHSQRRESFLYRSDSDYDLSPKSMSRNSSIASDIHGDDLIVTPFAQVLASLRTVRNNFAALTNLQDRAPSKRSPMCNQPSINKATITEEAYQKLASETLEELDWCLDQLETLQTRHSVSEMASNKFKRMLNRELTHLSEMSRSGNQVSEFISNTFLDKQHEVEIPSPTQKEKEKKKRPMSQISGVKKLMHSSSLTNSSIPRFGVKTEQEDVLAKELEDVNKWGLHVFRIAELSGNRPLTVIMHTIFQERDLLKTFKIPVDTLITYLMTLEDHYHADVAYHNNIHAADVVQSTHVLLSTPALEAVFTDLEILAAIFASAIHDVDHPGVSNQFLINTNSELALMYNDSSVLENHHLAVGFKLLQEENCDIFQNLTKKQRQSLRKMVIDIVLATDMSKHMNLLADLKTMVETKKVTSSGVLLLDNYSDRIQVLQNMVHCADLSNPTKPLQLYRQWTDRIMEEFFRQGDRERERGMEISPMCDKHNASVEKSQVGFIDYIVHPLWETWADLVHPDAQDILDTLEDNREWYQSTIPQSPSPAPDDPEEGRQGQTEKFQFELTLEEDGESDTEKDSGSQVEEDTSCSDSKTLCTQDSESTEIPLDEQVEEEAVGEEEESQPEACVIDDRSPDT

For the molecule `CCOC(=O)c1n[nH]c(-c2cccc(Cl)c2)c1C#CCO`, in experiment [1], the inhibition is 68.1%.

Turning to `Cc1c(C#Cc2ccccc2)cnn1C`, the inhibition entry in experiment [2] was “Active”.

For the molecule `CCOC(=O)c1n[nH]c(-c2cccc(Cl)c2)c1C#Cc1ccccc1`, the values for the inhibition in experiment [1] and in experiment [3] were 70% and 20%, respectively. Further, the Ratio in experiment [4] was 2.

With `CCOC(=O)c1n[nH]c(-c2cccc(Cl)c2)c1C#CC(C)(C)O`, the inhibition in experiment [1] was 70%; in experiment [3], 20%. Also, in experiment [4], the Ratio was determined as 2.

For `CCOC(=O)c1nn(C)c(-c2cccc(Cl)c2)c1C#CC(C)(C)O`, the inhibition in experiment [1] was 67.3%.

In the case of `CCOC(=O)c1nn(C)c(-c2cccc(Cl)c2)c1C#CCO`, the inhibition in experiment [1] came out at 69.1%.

Turning to `CCOC(=O)c1n[nH]c(-c2cccc(Cl)c2)c1C#CCCCC#N`, the inhibition in experiment [1] was 71.1%; in experiment [3] it was 20%. In addition, the Ratio in experiment [4] is 2.

For `Cc1nn(C)c(C)c1C#Cc1ccccc1`, the inhibition result in experiment [2] was “Active”.

As for `CCOC(=O)c1n[nH]c(-c2cccc(Cl)c2)c1C#CC1(O)CCCCC1`, the inhibition in experiment [1] was 21.1%.

Regarding `CCOC(=O)c1nn(C)c(-c2cccc(Cl)c2)c1C#CCCCC#N`, the inhibition in experiment [1] was 73.4%; in experiment [2] it was “Dose-dependent effect”; in experiment [3], 20%. Further, the Ratio in experiment [4] amounted to 2.

In experiment [1], `CCOC(=O)c1n[nH]c(-c2cccc(Cl)c2)c1C#CCCO` gave an inhibition of 65.1%.

`CCOC(=O)c1nn(C)c(-c2cccc(Cl)c2)c1C#CCCO` came in with an inhibition in experiment [1] of 59.2%.
